In ChEMBL document CHEMBL4385601, “Anti-Zika Activity of a Library of Synthetic Carbohydrate Receptors” (J Med Chem, 2019):
Calls of active or inactive are those of the source. The rule behind the calls is not given here.

Columns and labels:
Zika virus [1] = experiment: Antiviral activity against Zika virus harboring subgenomic GFP replicon infected in African green monkey Vero cells assessed as reduction in viral infection at 100 uM preincubated for 30 mins followed by viral infection and measured after 72 hrs; format: functional, organism-based
Zika virus [2] = experiment: Antiviral activity against Zika virus harboring subgenomic GFP replicon infected in African green monkey Vero cells assessed as reduction in viral infection preincubated for 30 mins followed by viral infection and measured after 72 hrs; format: functional, organism-based
Summary of the method: (§1)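 Vero or HeLa cells (DMEM, 10% FBS) at 5,000/well were pretreated 30 min at room temperature; compound came from 10 mM DMSO stock diluted in medium. Cells were infected with reporter particles (ZIKV C-prM-E carrying a WNV GFP replicon) at a dose giving up to 1000 GFP+ cells/well. After 72 h at 37 °C, whole-well GFP+ counts were normalised to DMSO-treated infected cells. Wells were run in duplicate/triplicate, three experiments; IC50 taken from curve fits.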

[3] = Binding affinity to beta mannose in CD2Cl2 by NMR analysis
[4] = Binding affinity to alpha mannose in CD2Cl2 by NMR analysis
[5] = Cytotoxicity against human HeLa cells assessed as reduction in cell viability measured after 72 hrs by Celltiter-Glo luminescence assay; format: cell-based; conditions: read-out: TC50
Summary of the method: (§2)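 Vero or HeLa cells at 5,000/well were exposed to compound in duplicate for 72 h at 37 °C. Viability was read as cellular ATP by CellTiter-Glo luminescence and normalised to DMSO-treated cells as 100%. TC50 came from 4-parameter sigmoidal logistic fits.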

Zika virus [6] = experiment: Antiviral activity against Zika virus harboring subgenomic GFP replicon infected in human HeLa cells assessed as reduction in viral infection preincubated for 30 mins followed by viral infection and measured after 72 hrs; format: functional, organism-based; summary of the method: as §1
[7] = Cytotoxicity against African green monkey Vero cells assessed as reduction in cell viability measured after 72 hrs by Celltiter-Glo luminescence assay; format: cell-based; conditions: chlorocebus sabaeus, read-out: TC50; summary of the method: as §2
Zika virus [8] = experiment: Antiviral activity against Zika virus harboring subgenomic GFP replicon infected in African green monkey Vero cells assessed as reduction in viral infection treated 4 hrs post-infection and measured 72 hrs post-infection; format: functional, organism-based
Summary of the method: (§3)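 Vero cells were infected with a predetermined dose of ZIKV GFP reporter virus particles. Compound was added 4 h or 24 h after infection. Plates were fixed 72 h post-infection and GFP+ cells per well counted by whole-well imaging.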

Vero [9] = experiment: Inhibition of envelope glycoprotein N154Q mutant in Zika virus infected in African green monkey Vero cells assessed as reduction in viral infection up to 8 uM pretreated for 30 mins followed by viral infection and measured 72 hrs post-infection; format: cell-based
Summary of the method: (§4)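 N154Q reporter particles were made by transfecting 293T cells 1:1 with C-prME-N154Q and subgenomic WNV GFP replicon plasmids, harvested at 48 h. Vero cells were pretreated with compound for 30 min at room temperature, then infected with wild-type or N154Q particles. GFP+ cells per well were counted from whole-well images at 72 h; mean ±SD of triplicate wells.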

[10] = Therapeutic index, ratio of TC50 for African green monkey Vero cells to IC50 for Zika virus harboring subgenomic GFP replicon infected in African green monkey Vero cells; format: toxicity; conditions: read-out: TI
Zika virus [11] = experiment: Antiviral activity against Zika virus harboring subgenomic GFP replicon infected in African green monkey Vero cells assessed as reduction in viral infection treated 24 hrs post-infection and measured 72 hrs post-infection; format: functional, organism-based; summary of the method: as §3
Zika virus [12] = experiment: Antiviral activity against Zika virus PRVABC-59 infected in African green monkey Vero cells assessed as reduction in viral infection up to 8 uM pretreated for 30 mins followed by viral infection and measured by 4G2 antibody based assay; format: functional, organism-based
Summary of the method: (§5)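 Vero cells at 7,500/well were pretreated with compound for 30 min at room temperature. They were then infected with PRVABC59 at a titration-set dose giving ~2000-3000 infected cells/well. Cells were fixed and stained with 4G2 anti-envelope antibody plus Alexa 488 secondary. Whole wells were imaged and positive cells counted, in triplicate wells, with the experiment repeated. Microscopy images were taken with DAPI nuclear counterstain.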

Zika virus [13] = experiment: Antiviral activity against Zika virus PRVABC-59 infected in African green monkey Vero cells assessed as reduction in viral infection at 8 uM pretreated for 30 mins followed by viral infection and measured by DAPI staining-based fluorescence microscopic method; format: functional, organism-based; summary of the method: as §5
Zika virus [14] = experiment: Antiviral activity against Zika virus PRVABC-59 infected in African green monkey Vero cells assessed as reduction in viral infection up to 200 uM pretreated for 30 mins followed by viral infection and measured by 4G2 antibody based assay; format: functional, organism-based; summary of the method: as §5
Vero [15] = experiment: Inhibition of envelope glycoprotein N154Q mutant in Zika virus infected in African green monkey Vero cells assessed as reduction in viral infection up to 200 uM pretreated for 30 mins followed by viral infection and measured 72 hrs post-infection; format: cell-based; summary of the method: as §4
Zika virus [16] = experiment: Antiviral activity against Zika virus PRVABC-59 infected in African green monkey Vero cells assessed as reduction in viral infection at 200 uM pretreated for 30 mins followed by viral infection and measured by DAPI staining-based fluorescence microscopic method; format: functional, organism-based; summary of the method: as §5
[17] = Zika virus, Vero, read-out: IC50

Structure (SMILES) | Activity (Zika virus [1]) | IC50 (Zika virus [2]; [17]) | Ka [3] | Ka [4] | CC50 at 72 h [5] | IC50 (Zika virus [6]) | CC50 at 72 h [7] | Activity (Zika virus [8]) | Activity (Zika virus [11]) | further results
C(=N\Cc1cc(C/N=C/c2cccs2)cc(-c2cc(C/N=C/c3cccs3)cc(C/N=C/c3cccs3)c2)c1)/c1cccs1 | Active | > 100000 nM | inactive | inactive | – | – | – | – | – | –
Cn1ccnc1CNCc1cc(CNCc2nccn2C)cc(-c2cc(CNCc3nccn3C)cc(CNCc3nccn3C)c2)c1 | Active | > 100000 nM | 5.9 ×10² /M | 4.4 ×10³ /M | – | – | – | – | – | –
c1coc(CNCc2cc(CNCc3ccco3)cc(-c3cc(CNCc4ccco4)cc(Cn4cc(COCCOCCOCCOCc5cn(Cc6cc(CNCc7ccco7)cc(-c7cc(CNCc8ccco8)cc(CNCc8ccco8)c7)c6)nn5)nn4)c3)c2)c1 | Active | 12400 nM | – | – | 2220 nM | 1370 nM | 51500 nM | – | – | –
c1c[nH]c(CNCc2cc(CNCc3ccc[nH]3)cc(-c3cc(CNCc4ccc[nH]4)cc(Cn4cc(COCCOCCOCCOCc5cn(Cc6cc(CNCc7ccc[nH]7)cc(-c7cc(CNCc8ccc[nH]8)cc(CNCc8ccc[nH]8)c7)c6)nn5)nn4)c3)c2)c1 | Active | 160 nM | 1.7 ×10³ /M | 2.6 ×10³ /M | 2480 nM | 240 nM | 36200 nM | inactive | inactive | inhibition (Vero [9]): Active; selectivity ratio [10]: > 220; Activity (Zika virus [12]): Active; Activity (Zika virus [13]): Active
c1csc(CNCc2cc(CNCc3cccs3)cc(-c3cc(CNCc4cccs4)cc(CNCc4cccs4)c3)c2)c1 | Active | 1310 nM | inactive | 1.4 ×10² /M | 2470 nM | 560 nM | 4120 nM | inactive | inactive | –
Cc1ccc(C(=O)Nc2ccc(S(=O)(=O)O)c3cc(S(=O)(=O)O)cc(S(=O)(=O)O)c23)cc1NC(=O)c1cccc(NC(=O)Nc2cccc(C(=O)Nc3cc(C(=O)Nc4ccc(S(=O)(=O)O)c5cc(S(=O)(=O)O)cc(S(=O)(=O)O)c45)ccc3C)c2)c1 [SURAMIN] | – | 44000 nM | – | – | – | – | > 200000 nM | inactive | inactive | Activity (Zika virus [14]): Active; Activity (Zika virus [2]): Dose-dependent effect; inhibition (Vero [15]): Active; Activity (Zika virus [16]): Active
O=C(NCc1cc(CNC(=O)c2cccs2)cc(-c2cc(CNC(=O)c3cccs3)cc(CNC(=O)c3cccs3)c2)c1)c1cccs1 | Active | > 100000 nM | – | – | – | – | – | – | – | –
c1c[nH]c(CNCc2cc(CNCc3ccc[nH]3)cc(-c3cc(CNCc4ccc[nH]4)cc(CNCc4ccc[nH]4)c3)c2)c1 | Active | 360 nM | 3.6 ×10⁴ /M | 1.4 ×10³ /M | 2430 nM | 450 nM | 34200 nM | inactive | inactive | –
c1coc(CNCc2cc(CNCc3ccco3)cc(-c3cc(CNCc4ccco4)cc(CNCc4ccco4)c3)c2)c1 | Active | 1130 nM | 5.4 ×10¹ /M | 1.1 ×10² /M | 2510 nM | 350 nM | 5430 nM | inactive | inactive | –
C(=N\Cc1cc(C/N=C/c2ccco2)cc(-c2cc(C/N=C/c3ccco3)cc(C/N=C/c3ccco3)c2)c1)/c1ccco1 | Active | > 100000 nM | 3.7 ×10¹ /M | 2 ×10² /M | – | – | – | – | – | –
O=C(NCc1cc(CNC(=O)c2ccco2)cc(-c2cc(CNC(=O)c3ccco3)cc(CNC(=O)c3ccco3)c2)c1)c1ccco1 | Active | – | – | – | – | – | – | – | – | IC50 (Zika virus [2]; vero): Nd(Insoluble)
C(=N\Cc1cc(C/N=C/c2ccc[nH]2)cc(-c2cc(C/N=C/c3ccc[nH]3)cc(C/N=C/c3ccc[nH]3)c2)c1)/c1ccc[nH]1 | Active | 1360 nM | 2.4 ×10³ /M | 3 ×10³ /M | 17600 nM | 3060 nM | 46100 nM | inactive | inactive | –
NCc1cc(CN)cc(-c2cc(CN)cc(CN)c2)c1 | Active | > 100000 nM | – | – | – | – | – | – | – | –
